From ChEMBL document CHEMBL2046280, “Discovery of the novel potent and selective FLT3 inhibitor 1-{5-[7-(3- morpholinopropoxy)quinazolin-4-ylthio]-[1,3,4]thiadiazol-2-yl}-3-p-tolylurea and its anti-acute myeloid leukemia (AML) activities in vitro and in vivo” (J Med Chem, 2012)

What was measured:
[1] = tested on: MV4-11; assay: Cytotoxicity against FLT3-dependent human MV4-11 cells after 72 hrs by MTT assay; format: functional, cell-based; conditions: MV4-11, 72 h
Summary of the method: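 Leukemia cells at 1−4 × 10⁴ per well were exposed to increasing inhibitor concentrations for 72 h at 37 °C. MTT was then added for 2−4 h, and cells were lysed with 20% acidified SDS. OD read at 570 nm. Viability relative to 0.1% DMSO controls; triplicate. MV4-11 grown in IMDM, others in RPMI 1640 or DMEM with 10% FBS.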

[2] = tested on: HCT-116; assay: Cytotoxicity against FLT3-independent human HCT116 cells after 72 hrs by MTT assay; format: functional, cell-based; conditions: HCT-116, 72 h
Summary of the method: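 Adherent lines at 2−5 × 10³ cells/well were allowed to settle 24 h, then the medium was replaced with serial inhibitor dilutions for 72 h. MTT was added for 2−4 h, followed by dissolution in 100% DMSO. OD read at 570 nm. Viability relative to 0.1% DMSO controls; triplicate. Grown in RPMI 1640 or DMEM with 10% FBS, 5% CO₂, 37 °C.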

[3] = target: T1, Receptor-type tyrosine-protein kinase FLT3 (Homo sapiens, UniProt P36888); assay: Inhibition of human FLT3
T1 sequence (P36888 whole entry): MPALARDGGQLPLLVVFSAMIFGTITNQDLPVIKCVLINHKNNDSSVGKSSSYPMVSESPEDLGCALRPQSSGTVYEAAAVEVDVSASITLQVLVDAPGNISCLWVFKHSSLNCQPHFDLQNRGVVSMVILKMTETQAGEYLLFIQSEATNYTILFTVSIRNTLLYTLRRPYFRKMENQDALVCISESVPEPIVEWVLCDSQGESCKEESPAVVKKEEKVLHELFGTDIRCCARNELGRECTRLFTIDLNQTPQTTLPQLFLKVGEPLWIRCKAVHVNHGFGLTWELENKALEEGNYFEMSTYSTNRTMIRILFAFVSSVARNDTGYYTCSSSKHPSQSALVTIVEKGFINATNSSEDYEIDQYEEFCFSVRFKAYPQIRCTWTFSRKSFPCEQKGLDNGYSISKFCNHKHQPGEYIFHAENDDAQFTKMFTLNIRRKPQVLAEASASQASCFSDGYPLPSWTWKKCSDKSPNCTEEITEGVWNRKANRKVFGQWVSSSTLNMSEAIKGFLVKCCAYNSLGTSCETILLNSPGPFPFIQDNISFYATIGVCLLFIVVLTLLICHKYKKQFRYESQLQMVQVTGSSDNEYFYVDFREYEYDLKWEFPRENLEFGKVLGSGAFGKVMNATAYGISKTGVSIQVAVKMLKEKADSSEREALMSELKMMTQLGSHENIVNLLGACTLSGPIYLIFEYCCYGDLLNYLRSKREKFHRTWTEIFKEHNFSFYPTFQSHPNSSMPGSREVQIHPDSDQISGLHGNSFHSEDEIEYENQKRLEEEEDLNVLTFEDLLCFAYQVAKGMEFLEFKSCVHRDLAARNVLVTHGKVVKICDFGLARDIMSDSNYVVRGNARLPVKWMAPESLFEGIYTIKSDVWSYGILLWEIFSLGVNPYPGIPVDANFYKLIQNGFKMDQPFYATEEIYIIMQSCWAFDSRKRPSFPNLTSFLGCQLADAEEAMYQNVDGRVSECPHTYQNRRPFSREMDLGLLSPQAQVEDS
Summary of the method: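 Human FLT3 kinase assayed across a dose−response series at 200 μM ATP.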

[4] = tested on: MV4-11; assay: Antitumor activity against human MV4-11 cells xenografted in NOD-SCID mouse assessed as tumor growth inhibition at 50 mg/kg, ip once daily for 21 days measured every 3 days; format: functional; conditions: MV4-11, ip, route intraperitoneal, read-out: GI
[5] = Cmax in Sprague-Dawley rat at 40 mg/kg, ip; format: ADME, organism-based; set-up: dose 40 mg/kg, route intraperitoneal; conditions: in vivo
Summary of the method: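 Male Sprague−Dawley rats (200−250 g), n = 3, fasted overnight, with a femoral-vein catheter for blood sampling. Single 40 mg/kg ip dose; plasma drug levels measured by LC-MS/MS.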

| SMILES | IC50 [1] [nM] | IC50 [2] [nM] | IC50 [3] [nM] | inhibition in vivo at 50 mg/kg [4] [%] | Cmax [5] [ng/mL] |
| --- | --- | --- | --- | --- | --- |
| COCCOc1cc2ncnc(Sc3nncs3)c2cc1OCCOC | 1350 | > 10000 | – | – | – |
| COc1cc2ncnc(Sc3nccs3)c2cc1OCCN1CCCC1 | 1240 | > 10000 | – | – | – |
| COc1cc2ncnc(Sc3nc(C)cs3)c2cc1OC | 3680 | > 10000 | – | – | – |
| COc1cc2c(Sc3nccs3)ncnc2cc1OCCN1CCOCC1 | 3000 | > 10000 | – | – | – |
| COCCOc1cc2ncnc(Sc3nc(CC(=O)Nc4cccc(Cl)c4)cs3)c2cc1OCCOC | 3200 | > 10000 | – | – | – |
| COCCOc1cc2ncnc(Sc3nnc(NC(=O)Nc4ccc(C)cc4)s3)c2cc1OCCOC | 22 | > 10000 | – | – | – |
| COCCOc1cc2ncnc(Sc3nc(C)c(CC(=O)Nc4cc(C)cc(C)c4)s3)c2cc1OCCOC | 625 | > 10000 | – | – | – |
| COCCOc1cc2ncnc(Sc3nc(C)c(CC(=O)Nc4cccc(Cl)c4)s3)c2cc1OCCOC | 210 | > 10000 | – | – | – |
| COc1cc2c(Sc3nccs3)ncnc2cc1OCCCN1CCOCC1 | 1150 | > 10000 | – | – | – |
| COCCOc1cc2ncnc(Sc3nc(C)c(CC(=O)Nc4cccc(C(F)(F)F)c4)s3)c2cc1OCCOC | 25 | > 10000 | – | – | – |
| COc1cc2ncnc(Sc3nccs3)c2cc1OCCN1CCCCC1 | 1610 | > 10000 | – | – | – |
| COc1cc2ncnc(Sc3nncs3)c2cc1OC | 1200 | > 10000 | 9 | – | – |
| COCCOc1cc2ncnc(Sc3nc(CC(=O)Nc4cc(C)cc(C)c4)cs3)c2cc1OCCOC | 9040 | > 10000 | – | – | – |
| COCCOc1cc2ncnc(Sc3nnc(NC(=O)Nc4cccc(F)c4)s3)c2cc1OCCOC | 400 | > 10000 | – | – | – |
| COc1cc2ncnc(Sc3nc(C)c(CC(=O)Nc4cccc(C(F)(F)F)c4)s3)c2cc1OC | 20 | > 10000 | – | – | – |
| COc1cc2ncnc(Sc3nc(C)c(CC(=O)Nc4ccc(NC(C)=O)cc4)s3)c2cc1OC | > 5000 | > 10000 | – | – | – |
| COCCOc1cc2ncnc(Sc3nc(CC(=O)Nc4ccc(C(F)(F)F)cc4)cs3)c2cc1OCCOC | 2880 | > 10000 | – | – | – |
| COc1cc2c(Sc3nccs3)ncnc2cc1OCCN1CCCC1 | 1600 | > 10000 | – | – | – |
| COc1cc2ncnc(Sc3nccs3)c2cc1OCCCN1CCOCC1 | 1020 | > 10000 | – | – | – |
| COc1cc2ncnc(Sc3nccs3)c2cc1OCCCN(C)C | 1130 | > 10000 | – | – | – |
| COCCOc1cc2ncnc(Sc3nnc(NC(C)=O)s3)c2cc1OCCOC | > 11000 | > 10000 | – | – | – |
| O=C(Nc1ccccc1)Nc1nnc(Sc2ncnc3cc(OCCCN4CCOCC4)ccc23)s1 | 10 | > 10000 | – | – | – |

| SMILES | IC50 [1] [nM] | IC50 [2] [nM] | IC50 [3] [nM] | inhibition in vivo at 50 mg/kg [4] [%] | Cmax [5] [ng/mL] |
| --- | --- | --- | --- | --- | --- |
| C=CC(=O)Nc1nnc(Sc2ncnc3cc(OCCOC)c(OCCOC)cc23)s1 | > 10000 | > 10000 | – | – | – |
| O=C(Nc1cccc(Cl)c1)Nc1nnc(Sc2ncnc3cc(OCCCN4CCOCC4)ccc23)s1 | 12 | > 10000 | – | – | – |
| COCCOc1cc2ncnc(Sc3nnc(NC(=O)Nc4cccc(Br)c4)s3)c2cc1OCCOC | 22 | > 10000 | – | – | – |
| COc1cc2c(N3CCN(C(=O)Nc4ccc(OC(C)C)cc4)CC3)ncnc2cc1OCCCN1CCCCC1 [TANDUTINIB] | 55 | – | – | – | – |
| C=CC(=O)Nc1nnc(Sc2ncnc3cc(OCCCN4CCOCC4)ccc23)s1 | 6000 | > 10000 | – | – | – |
| CCN(CC)CCNC(=O)c1c(C)[nH]c(/C=C2\C(=O)Nc3ccc(F)cc32)c1C [SUNITINIB] | 3 | – | – | – | – |
| COCCOc1cc2ncnc(Sc3nc(CC(=O)Nc4cccc(C(F)(F)F)c4)cs3)c2cc1OCCOC | 830 | > 10000 | – | – | – |
| COc1cc2ncnc(Sc3nc(C)c(CC(=O)Nc4cc(Cl)cc(Cl)c4)s3)c2cc1OC | 1400 | > 10000 | – | – | – |
| COCCOc1cc2ncnc(Sc3nc(C)c(CC(=O)Nc4nc5ccc(OC)cc5s4)s3)c2cc1OCCOC | 1900 | > 10000 | – | – | – |
| COCCOc1cc2ncnc(Sc3nc(C)c(CC(=O)NC4CC4)s3)c2cc1OCCOC | 2420 | > 10000 | – | – | – |
| COc1cc2ncnc(Sc3nccs3)c2cc1OC | 1140 | > 10000 | 7 | – | – |
| C#Cc1cccc(NC(=O)Nc2nnc(Sc3ncnc4cc(OCCOC)c(OCCOC)cc34)s2)c1 | 5 | > 10000 | – | < 50 | – |
| COCCOc1cc2ncnc(Sc3nc(C)c(CC(=O)Nc4ccc(C(F)(F)F)cc4)s3)c2cc1OCCOC | 27 | > 10000 | – | – | – |
| COc1cc2c(Sc3nccs3)ncnc2cc1OCCN1CCCCC1 | 1500 | > 10000 | – | – | – |
| COc1cc2ncnc(Sc3nc(C)c(CC(=O)Nc4cccc(Cl)c4)s3)c2cc1OC | 450 | > 10000 | – | – | – |
| COCCOc1cc2ncnc(Sc3nnc(NC(=O)Nc4cccc(Cl)c4)s3)c2cc1OCCOC | 20 | > 10000 | – | – | – |
| C#Cc1cccc(NC(=O)Nc2nnc(Sc3ncnc4cc(OCCCN5CCOCC5)ccc34)s2)c1 | 0.3 | > 10000 | 6 | < 50 | 2740 |
| COCCOc1cc2ncnc(Sc3nccs3)c2cc1OCCOC | 1400 | > 10000 | – | – | – |
| COc1cc2ncnc(Sc3nc(C)c(CC(=O)NCc4ccc(Cl)cc4)s3)c2cc1OC | > 10000 | > 10000 | – | – | – |
| COCCOc1cc2ncnc(Sc3nnc(NC(=O)Nc4ccc(C(F)(F)F)cc4)s3)c2cc1OCCOC | 300 | > 10000 | – | – | – |
| COc1cc2ncnc(Sc3nccs3)c2cc1OCCN1CCOCC1 | 2950 | > 10000 | – | – | – |
